# Laboratory results from ChEMBL document CHEMBL4359914, “Design, synthesis and biological evaluation of stereo- and regioisomers of amino aryl esters as multidrug resistance (MDR) reversers” (Eur J Med Chem, 2019).
# pEC50, pIC50: −log10 of the molar value. Calls of active or inactive are those of the source. The calls are words filed in the database; no cut-off is given here.
# Assays:
# [1] = biological target: T1, ATP-dependent translocase ABCB1 (Homo sapiens, UniProt P08183); assay: Inhibition of MDR1 (unknown origin) expressed in MDCK-MDR1 cells assessed as decrease in ATP consumption incubated for 2 hrs by ATPlite luminescence assay; format: cell-based; conditions: mdck-mdr1, 2 h
# [2] = biological target: T1, ATP-dependent translocase ABCB1; assay: Inhibition of P-gp in human K562/DOX cells assessed as drug level causing 50% increase in nuclear pirarubicin concentration incubated for 30 mins by fluorescence based assay; format: cell-based; conditions: read-out: I0.5
# [3] = biological target: T2, BCRP (ABCG2) (Homo sapiens, UniProt Q9UNQ0); assay: Inhibition of BCRP (unknown origin) expressed in MDCK cells assessed as increase in Hoechst 33342 accumulation at upto 100 uM incubated for 30 mins by Hoechst 33342 dye based fluorescence assay; format: cell-based; conditions: MDCK cells expressing BCRP, probe Hoechst 33342
# T2 sequence (Q9UNQ0 whole entry): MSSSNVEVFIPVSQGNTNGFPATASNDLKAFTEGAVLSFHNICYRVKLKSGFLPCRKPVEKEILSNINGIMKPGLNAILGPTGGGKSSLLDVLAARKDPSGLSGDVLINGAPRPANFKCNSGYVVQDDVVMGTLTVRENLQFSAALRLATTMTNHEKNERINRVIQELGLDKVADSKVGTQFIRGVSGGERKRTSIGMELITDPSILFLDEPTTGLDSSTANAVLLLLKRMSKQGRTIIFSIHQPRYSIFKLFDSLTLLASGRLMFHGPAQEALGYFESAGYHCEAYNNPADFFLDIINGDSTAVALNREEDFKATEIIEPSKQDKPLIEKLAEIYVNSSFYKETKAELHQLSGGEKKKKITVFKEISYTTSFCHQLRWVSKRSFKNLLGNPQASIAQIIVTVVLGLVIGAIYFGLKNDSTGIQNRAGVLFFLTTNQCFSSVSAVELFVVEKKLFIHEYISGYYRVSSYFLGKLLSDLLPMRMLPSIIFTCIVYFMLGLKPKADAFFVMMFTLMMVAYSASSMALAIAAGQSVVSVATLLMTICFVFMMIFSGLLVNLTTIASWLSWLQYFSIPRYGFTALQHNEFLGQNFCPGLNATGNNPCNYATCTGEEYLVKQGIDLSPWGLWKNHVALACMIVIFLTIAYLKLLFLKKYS
# [4] = Stability of compound in human plasma assessed as half life at 1 uM incubated for 120 min by LC-MS/MS analysis; format: ADME, cell-free
# Outline: (§1)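 Analyte added to PBS or human plasma (healthy volunteer, stored at -80 °C) to 1 μM; incubated at 37 °C for 0, 30, 60 and 120 min, triplicate per time point. Internal standard solution added, centrifuged, supernatant dried under nitrogen and redissolved. Analyte quantified by LC-MS/MS in MRM mode; half-life derived from decay rate k.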
# [5] = biological target: T1, ATP-dependent translocase ABCB1; assay: Inhibition of P-gp in human K562/DOX cells assessed as drug level causing maximum increase in nuclear pirarubicin concentration incubated for 30 mins by fluorescence based assay relative to control; format: cell-based; conditions: 0.5 h
# [6] = biological target: T1, ATP-dependent translocase ABCB1; assay: Inhibition of P-gp (unknown origin) expressed in MDCK-MDR1 cells assessed as increase in calcein-AM accumulation incubated for 30 mins by calcein-AM dye based fluorescence assay; format: cell-based
# [7] = Chemical stability of compound assessed as half life in PBS at 1 uM incubated 120 mins by LC-MS/MS analysis; format: physicochemical; outline: as §1
# [8] = biological target: T3, Broad substrate specificity ATP-binding cassette transporter ABCG2 (Homo sapiens, UniProt Q9UNQ0); assay: Inhibition of BCRP (unknown origin) expressed in MDCK cells assessed as increase in Hoechst 33342 accumulation incubated for 30 mins by Hoechst 33342 dye based fluorescence assay; format: cell-based; conditions: for pEC50: read-out: EC50
# T3 sequence (Q9UNQ0 whole entry): T2 sequence (Q9UNQ0 whole entry)
# [9] = biological target: P-gp (ABCB1) (Homo sapiens, UniProt P08183); assay: Inhibition of P-gp (unknown origin) in […] MDCK-MDR1 cells assessed as increase in doxorubicin-induced cytotoxicity at 500 nM […] by MTT assay relative to control; format: cell-based; conditions: probe doxorubicin
# [10] = system: MDCK; assay: Induction of ROS-mediated cell death in dog MDCK cells expressing MRP1 at 500 nM in presence of NAC incubated for 24 hrs by DCFDA-AM staining based ATPlite luminescence assay; format: functional; conditions: Canis lupus familiaris
# Outline: (§2)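 Viability by ATPlite luminescence; untreated cell RLU set as 100%, results as % viable cells vs untreated. Quadruplicates, n = 3, means ± SD.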
# [11] = system: MDCK; assay: Induction of ROS-mediated cell death in dog MDCK cells expressing MRP1 at 500 nM incubated for 24 hrs by DCFDA-AM staining based ATPlite luminescence assay; format: functional; conditions: Canis lupus familiaris; outline: as §2
# [12] = system: MDCK; assay: Cytotoxicity against dog MDCK cells assessed as reduction in cell viability incubated for 24 hrs by MTT assay; format: cell-based; conditions: Canis lupus familiaris
# Outline: (§3)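 MDCK parental, MDCK-MDR1 and MDCK-MRP1 cells grown in DMEM high glucose with 10% FBS, 2 mM glutamine, penicillin/streptomycin at 37 °C, 5% CO2. Compound exposure 24 h; viability by MTT. EC50 taken per line; selectivity ratio computed as EC50 parental/EC50 MDR.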
# [13] = system: MDCK; assay: Induction of ROS generation in dog MDCK cells over expressing MRP1 at 500 nM incubated for 24 hrs by DCFDA-AM staining based ATPlite luminescence assay; format: functional, cell-based; conditions: Canis lupus familiaris
# Outline: (§4)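 MDCK-MRP1 or MDCK-MDR1 cells grown 24 h in fresh medium or with 500 nM compound, with or without 10 mM N-acetyl-cysteine. Intracellular ROS measured fluorimetrically with DCFDA-AM probe, expressed as nmol/mg cellular protein; duplicates, n = 3, means ± SD.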
# [14] = system: MDCK; assay: Cytotoxicity against dog MDCK cells expressing MRP1 assessed as reduction in cell viability incubated for 24 hrs by MTT assay; format: functional, cell-based; conditions: Canis lupus familiaris; outline: as §3
# [15] = system: MDCK-MDR1; assay: Induction of ROS generation in dog MDCK-MDR1 cells at 500 nM incubated for 24 hrs by DCFDA-AM staining based ATPlite luminescence assay; format: functional, cell-based; conditions: Canis lupus familiaris; outline: as §4
# [16] = system: MDCK-MDR1; assay: Induction of ROS-mediated cell death in dog MDCK-MDR1 cells at 500 nM incubated for 24 hrs by DCFDA-AM staining based ATPlite luminescence assay; format: functional; conditions: Canis lupus familiaris; outline: as §2
# [17] = system: MDCK-MDR1; assay: Induction of ROS-mediated cell death in dog MDCK-MDR1 cells at 500 nM incubated for 24 hrs in presence of NAC by DCFDA-AM staining based ATPlite luminescence assay; format: functional; conditions: Canis lupus familiaris; outline: as §2
# [18] = system: MDCK-MDR1; assay: Cytotoxicity against dog MDCK-MDR1 cells assessed as reduction in cell viability incubated for 24 hrs by MTT assay; format: functional, cell-based; conditions: Canis lupus familiaris, MDCK-MDR1, 24 h; outline: as §3
# T1 sequence (P08183 whole entry): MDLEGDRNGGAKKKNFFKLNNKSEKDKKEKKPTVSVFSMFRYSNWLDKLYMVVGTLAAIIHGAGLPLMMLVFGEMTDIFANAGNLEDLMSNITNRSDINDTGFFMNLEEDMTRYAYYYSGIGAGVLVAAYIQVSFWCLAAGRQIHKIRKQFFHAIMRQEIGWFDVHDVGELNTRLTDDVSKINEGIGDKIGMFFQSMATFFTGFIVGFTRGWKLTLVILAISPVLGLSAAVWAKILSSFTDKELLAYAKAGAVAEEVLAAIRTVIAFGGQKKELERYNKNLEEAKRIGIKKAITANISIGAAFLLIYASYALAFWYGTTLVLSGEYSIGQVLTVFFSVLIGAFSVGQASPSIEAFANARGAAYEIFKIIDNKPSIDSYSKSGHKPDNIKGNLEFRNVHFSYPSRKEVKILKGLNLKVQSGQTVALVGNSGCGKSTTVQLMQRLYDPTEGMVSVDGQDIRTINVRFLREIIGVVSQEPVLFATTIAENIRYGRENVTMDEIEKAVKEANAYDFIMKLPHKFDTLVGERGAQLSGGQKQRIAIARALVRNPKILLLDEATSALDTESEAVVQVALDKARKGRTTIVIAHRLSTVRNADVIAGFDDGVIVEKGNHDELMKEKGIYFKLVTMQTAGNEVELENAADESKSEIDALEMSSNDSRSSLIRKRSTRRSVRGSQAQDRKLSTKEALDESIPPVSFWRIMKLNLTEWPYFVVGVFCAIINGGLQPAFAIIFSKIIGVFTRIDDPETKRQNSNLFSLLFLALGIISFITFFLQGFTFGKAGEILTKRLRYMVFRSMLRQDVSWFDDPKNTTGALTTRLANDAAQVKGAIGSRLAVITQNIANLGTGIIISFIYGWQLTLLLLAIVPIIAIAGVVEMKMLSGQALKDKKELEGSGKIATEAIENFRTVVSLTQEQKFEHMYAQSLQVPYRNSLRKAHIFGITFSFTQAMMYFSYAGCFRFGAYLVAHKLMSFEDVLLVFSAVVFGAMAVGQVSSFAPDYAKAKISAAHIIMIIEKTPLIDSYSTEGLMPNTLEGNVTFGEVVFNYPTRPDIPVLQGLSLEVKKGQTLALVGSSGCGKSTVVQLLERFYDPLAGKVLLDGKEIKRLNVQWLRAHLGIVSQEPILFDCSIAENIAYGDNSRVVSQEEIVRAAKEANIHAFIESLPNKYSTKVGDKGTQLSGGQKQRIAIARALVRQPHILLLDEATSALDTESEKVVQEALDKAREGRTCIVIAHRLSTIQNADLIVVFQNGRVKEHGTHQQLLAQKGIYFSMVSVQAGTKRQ
# Chain of P-gp (ABCB1) (P08183 whole entry): as above
Structure (SMILES),inhibition (INH) [1],pIC50 [2],inhibition at 0.5 h [3] [%],half-life at 1 µM [4] [h],Alpha max [5],pEC50 [6],half-life at 1 µM [7] [h],EC50 ([8]; mdck),"inhibition at 24 h, 0.5 µM [9] [%]",Activity [10],Activity [11],pEC50 [12],Activity [13],pEC50 [14],pEC50 [8],Activity [15],Activity [16],Activity [17],pEC50 [18]
COc1cc(/C=C/C(=O)OC[C@H](C)CN(C)CCCCCOC(=O)c2cc(OC)c(OC)c(OC)c2)cc(OC)c1OC,Not Active,6.40,0,0.483,0.99,6.00,≥ 4,Not Active,–,–,–,–,–,–,–,–,–,–,–
COc1cc(/C=C/C(=O)OCCCCCN(C)C[C@@H](C)COC(=O)c2cc(OC)c(OC)c(OC)c2)cc(OC)c1OC,Not Active,6.46,–,≥ 4,0.72,6.51,≥ 4,–,30,Active,Active,4.00,Active,4.93,4.39,–,–,–,–
COc1cc(/C=C/C(=O)OCCCN(C)C[C@H](C)COC(=O)c2cc(OC)c(OC)c(OC)c2)cc(OC)c1OC,Not Active,6.27,–,≥ 4,0.89,6.26,≥ 4,–,–,–,–,4.00,–,–,5.19,Active,Active,Active,4.40
